Here are results for 3 compounds from ChEMBL document CHEMBL5696442, “Discovery of type II inhibitors of TGFβ-activated kinase 1 (TAK1) and mitogen-activated protein kinase kinase kinase kinase 2 (MAP4K2)” (J Med Chem, 2015).

Experiment [1] addresses Dual specificity mitogen-activated protein kinase kinase 1 (Homo sapiens) (UniProt Q02750). The experiment is described as follows: Inhibition of MAP2K1 Lys2 labeling site harbouring IMHRDVKPSNILVNSR in human Huh-7 cells at 1 uM by KiNativ Profiling analysis relative to control. The class given is cell-based.
The target in experiment [2] is Phosphatidylinositol 4-kinase beta (Homo sapiens) (UniProt Q9UBF8). The experiment is described as follows: Inhibition of PI4KB ATP labeling site harbouring VPHTQAVVLNSKDKAPYLIYVEVLECENFDTTSVPARIPENR in human Huh-7 cell lysate at 1 uM by KiNativ Profiling analysis relative to control. The class given is subcellular.
Experiment [3] has as its target 5'-AMP-activated protein kinase catalytic subunit alpha-2 (Homo sapiens) (UniProt P54646). The experiment is described as follows: Inhibition of AMPKa2 Lys1 labeling site in human Huh-7 cell lysate at 1 uM by KiNativ Profiling analysis relative to control. Format: subcellular.
For experiment [4], the target named is Serine/threonine-protein kinase 10 (Homo sapiens) (UniProt O94804). Put plainly: Inhibition of LOK Lys2 labeling site harbouring DLKAGNVLMTLEGDIR in human Huh-7 cell lysate at 1 uM by KiNativ Profiling analysis relative to control. Format: subcellular.
Experiment [5] concerns Proto-oncogene tyrosine-protein kinase receptor Ret (Homo sapiens), P07949 [V804L]. The experiment is described as follows: Inhibition of RET V804L mutant (unknown origin) at 1 uM by Ambit Kinomescan binding assay relative to control; values are per cent of control.
The target of experiment [6] is Receptor tyrosine-protein kinase erbB-2 (Homo sapiens) (UniProt P04626). The experiment is described as follows: Inhibition of ERBB2 (unknown origin) at 1 uM by Ambit Kinomescan binding assay relative to control.
Experiment [7] addresses Ribosomal protein S6 kinase alpha-3 (Homo sapiens) (UniProt P51812). Put plainly: Inhibition of RSK2 domain1 Lys2 labeling site harbouring DLKPENILLDEEGHIK in human A-375 cells at 5 uM by KiNativ Profiling analysis relative to control. Format: cell-based. The method in brief: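 Live A375 melanoma cells treated with compound at 5 or 0.5 μM, then lysed. Lysate kinases were labeled with a lysine-reactive ATP or ADP-biotin probe. Inhibition was read as protection of labeling sites from the probe.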

Experiment [8] concerns the target 5'-AMP-activated protein kinase catalytic subunit alpha-2 (Homo sapiens) (UniProt P54646). The experiment is described as follows: Inhibition of AMPKa2 Lys2 labeling site in human A-375 cells at 0.05 uM by KiNativ Profiling analysis relative to control. Format: cell-based.
Experiment [9] has as its target 5'-AMP-activated protein kinase catalytic subunit alpha-1 (Homo sapiens) (UniProt Q13131). The experiment is described as follows: Inhibition of AMPKa1 Lys1 labeling site in human A-375 cells at 0.5 uM by KiNativ Profiling analysis relative to control. The class given is cell-based.
The target in experiment [10] is 3-phosphoinositide-dependent protein kinase 1 (Homo sapiens) (UniProt O15530). The experiment is described as follows: Inhibition of PDPK1 (unknown origin) at 1 uM by Ambit Kinomescan binding assay relative to control; values are per cent of control.
In experiment [11] the target is 5'-AMP-activated protein kinase catalytic subunit alpha-1 (Homo sapiens) (UniProt Q13131). The experiment is described as follows: Inhibition of AMPKa1 Lys2 labeling site in human A-375 cells at 0.05 uM by KiNativ Profiling analysis relative to control. Format: cell-based.
Experiment [12] deals with eIF-2-alpha kinase GCN2 (Homo sapiens) (UniProt Q9P2K8). Put plainly: Inhibition of GCN2 domain2 Lys2 labeling site in human A-375 cells at 0.05 uM by KiNativ Profiling analysis relative to control. Format: cell-based.
Experiment [13] has as its target T1, Dual specificity mitogen-activated protein kinase kinase 3 (Homo sapiens) (UniProt P46734).
T1 sequence (whole entry): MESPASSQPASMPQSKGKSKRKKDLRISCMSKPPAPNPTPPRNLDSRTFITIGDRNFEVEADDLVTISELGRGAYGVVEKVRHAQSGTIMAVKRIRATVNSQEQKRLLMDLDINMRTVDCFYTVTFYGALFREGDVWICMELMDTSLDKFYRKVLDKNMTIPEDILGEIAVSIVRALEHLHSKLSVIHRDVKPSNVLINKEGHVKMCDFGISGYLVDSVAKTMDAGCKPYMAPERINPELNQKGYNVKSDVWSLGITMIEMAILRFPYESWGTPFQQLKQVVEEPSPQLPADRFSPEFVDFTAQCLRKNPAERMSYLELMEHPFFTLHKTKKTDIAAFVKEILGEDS
The experiment is described as follows: Inhibition of MEK3 (unknown origin) at 1 uM by Ambit Kinomescan binding assay relative to control; values are per cent of control.

Experiment [14] deals with Non-receptor tyrosine-protein kinase TYK2 (Homo sapiens) (UniProt P29597). Put plainly: Inhibition of TYK2 domain2 ACT labeling site in human A-375 cells at 0.5 uM by KiNativ Profiling analysis relative to control. Format: cell-based.
Experiment [15] concerns RAW. The experiment is described as follows: Inhibition of LPS induced JNK1/2 phosphorylation in mouse RAW cells preincubated for 1 hr followed by LPS stimulation and measured after 30 mins by Western blot analysis. Format: functional, cell-based. The note with it: dose 0.01-10 µM.
Experiment [16] deals with Calcium/calmodulin-dependent protein kinase kinase 2 (Homo sapiens) (UniProt Q96RR4). Put plainly: Inhibition of CAMKK2 (unknown origin) at 10 uM by Ambit Kinomescan binding assay relative to control.
For experiment [17], the target named is Calcium/calmodulin-dependent protein kinase type II subunit beta (Homo sapiens) (UniProt Q13554). Put plainly: Inhibition of CAMK2B (unknown origin) at 10 uM by Ambit Kinomescan binding assay.
Experiment [18] concerns the target T2, Dual specificity mitogen-activated protein kinase kinase 5 (Homo sapiens) (UniProt Q13163).
T2 sequence (whole entry): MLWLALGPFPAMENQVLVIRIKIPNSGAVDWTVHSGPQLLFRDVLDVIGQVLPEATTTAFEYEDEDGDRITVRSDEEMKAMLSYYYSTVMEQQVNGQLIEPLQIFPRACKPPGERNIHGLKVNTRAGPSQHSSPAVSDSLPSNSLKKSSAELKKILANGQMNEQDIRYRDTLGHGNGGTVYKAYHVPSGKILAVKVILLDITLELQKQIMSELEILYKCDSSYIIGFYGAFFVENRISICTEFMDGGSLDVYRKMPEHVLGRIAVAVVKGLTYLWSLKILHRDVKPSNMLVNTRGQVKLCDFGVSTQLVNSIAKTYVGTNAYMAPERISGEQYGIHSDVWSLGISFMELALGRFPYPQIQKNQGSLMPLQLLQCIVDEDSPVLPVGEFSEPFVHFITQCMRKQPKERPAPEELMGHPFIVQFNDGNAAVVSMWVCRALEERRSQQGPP
Put plainly: Inhibition of MAP2K5 Lys2 labeling site in human A-375 cells at 5 uM by KiNativ Profiling analysis relative to control. Format: cell-based.

The structures appear in SMILES notation. Calls of active or inactive are those of the source. No cut-off for these calls is given here.

5'-AMP-activated protein kinase catalytic subunit alpha-2 (Homo sapiens), sequence (P54646 whole entry, looked up): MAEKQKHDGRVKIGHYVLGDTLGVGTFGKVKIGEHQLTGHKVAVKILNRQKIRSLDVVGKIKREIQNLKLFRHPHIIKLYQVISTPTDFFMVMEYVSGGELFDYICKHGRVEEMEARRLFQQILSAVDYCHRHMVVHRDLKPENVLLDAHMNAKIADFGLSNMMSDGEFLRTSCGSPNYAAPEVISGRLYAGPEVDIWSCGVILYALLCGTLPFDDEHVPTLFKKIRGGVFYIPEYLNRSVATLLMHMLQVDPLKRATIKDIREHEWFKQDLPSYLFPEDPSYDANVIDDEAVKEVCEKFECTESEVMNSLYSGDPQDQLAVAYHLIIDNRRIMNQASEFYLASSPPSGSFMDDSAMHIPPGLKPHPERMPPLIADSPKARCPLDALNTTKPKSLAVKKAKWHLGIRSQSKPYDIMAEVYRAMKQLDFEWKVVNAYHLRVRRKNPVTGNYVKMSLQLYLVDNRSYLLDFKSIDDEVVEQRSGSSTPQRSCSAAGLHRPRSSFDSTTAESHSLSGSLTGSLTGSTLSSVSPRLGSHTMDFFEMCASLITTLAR
5'-AMP-activated protein kinase catalytic subunit alpha-1 (Homo sapiens), sequence (Q13131 whole entry, looked up, the tested form may be a part): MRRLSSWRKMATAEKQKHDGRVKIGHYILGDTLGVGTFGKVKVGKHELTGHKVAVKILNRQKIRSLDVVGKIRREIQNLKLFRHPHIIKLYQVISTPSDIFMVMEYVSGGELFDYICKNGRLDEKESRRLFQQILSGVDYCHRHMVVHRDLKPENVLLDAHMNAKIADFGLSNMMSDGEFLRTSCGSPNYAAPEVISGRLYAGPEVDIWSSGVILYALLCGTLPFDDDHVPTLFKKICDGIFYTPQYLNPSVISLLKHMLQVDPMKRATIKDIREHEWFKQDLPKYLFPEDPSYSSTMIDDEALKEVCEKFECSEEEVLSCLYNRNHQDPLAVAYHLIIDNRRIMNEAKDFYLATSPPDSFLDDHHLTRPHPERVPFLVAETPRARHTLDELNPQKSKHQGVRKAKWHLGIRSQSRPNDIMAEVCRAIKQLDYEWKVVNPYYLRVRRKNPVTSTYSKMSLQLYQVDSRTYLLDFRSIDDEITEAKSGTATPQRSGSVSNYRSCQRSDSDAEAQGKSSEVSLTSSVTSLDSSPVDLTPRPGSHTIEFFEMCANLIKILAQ
Calcium/calmodulin-dependent protein kinase type II subunit beta (Homo sapiens), sequence (Q13554 whole entry): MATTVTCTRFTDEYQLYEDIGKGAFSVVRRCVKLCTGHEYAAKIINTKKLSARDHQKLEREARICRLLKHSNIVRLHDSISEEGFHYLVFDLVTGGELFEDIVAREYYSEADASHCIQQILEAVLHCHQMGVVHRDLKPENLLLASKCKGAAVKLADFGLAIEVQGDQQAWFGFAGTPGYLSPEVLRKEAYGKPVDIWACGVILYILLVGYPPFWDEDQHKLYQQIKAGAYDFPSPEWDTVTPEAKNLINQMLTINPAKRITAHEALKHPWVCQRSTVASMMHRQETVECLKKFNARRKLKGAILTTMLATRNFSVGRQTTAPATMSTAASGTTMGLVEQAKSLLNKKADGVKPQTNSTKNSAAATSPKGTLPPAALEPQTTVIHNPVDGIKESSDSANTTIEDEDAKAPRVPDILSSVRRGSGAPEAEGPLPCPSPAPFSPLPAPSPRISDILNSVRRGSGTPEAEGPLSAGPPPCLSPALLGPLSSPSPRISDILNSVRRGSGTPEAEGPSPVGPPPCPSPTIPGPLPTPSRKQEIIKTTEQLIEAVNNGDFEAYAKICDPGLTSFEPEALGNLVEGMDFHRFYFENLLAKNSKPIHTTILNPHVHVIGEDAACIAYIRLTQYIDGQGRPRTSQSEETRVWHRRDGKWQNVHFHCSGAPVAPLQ
Phosphatidylinositol 4-kinase beta (Homo sapiens), sequence (Q9UBF8 2-816 limits assumed): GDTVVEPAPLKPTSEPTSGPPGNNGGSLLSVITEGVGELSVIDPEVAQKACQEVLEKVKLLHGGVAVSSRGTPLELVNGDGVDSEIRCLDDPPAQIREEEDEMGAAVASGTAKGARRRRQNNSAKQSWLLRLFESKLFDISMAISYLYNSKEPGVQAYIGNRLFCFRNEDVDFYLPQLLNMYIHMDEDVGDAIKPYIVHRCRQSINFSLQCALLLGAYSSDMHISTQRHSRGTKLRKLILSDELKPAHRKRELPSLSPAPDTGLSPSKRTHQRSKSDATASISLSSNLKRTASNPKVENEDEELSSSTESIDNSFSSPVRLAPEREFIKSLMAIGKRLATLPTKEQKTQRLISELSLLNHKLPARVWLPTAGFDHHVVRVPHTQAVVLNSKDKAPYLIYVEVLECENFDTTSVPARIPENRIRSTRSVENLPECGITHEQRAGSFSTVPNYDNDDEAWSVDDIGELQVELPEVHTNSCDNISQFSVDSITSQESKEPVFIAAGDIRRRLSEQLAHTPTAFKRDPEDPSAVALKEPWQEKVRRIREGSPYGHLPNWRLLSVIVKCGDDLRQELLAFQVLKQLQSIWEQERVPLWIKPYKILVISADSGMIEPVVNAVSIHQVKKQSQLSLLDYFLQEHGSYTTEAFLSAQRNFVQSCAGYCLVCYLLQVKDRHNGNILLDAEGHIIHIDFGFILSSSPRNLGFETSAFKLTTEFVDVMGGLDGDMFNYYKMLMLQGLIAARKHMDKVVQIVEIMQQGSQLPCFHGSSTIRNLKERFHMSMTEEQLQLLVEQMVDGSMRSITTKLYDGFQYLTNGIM
Calcium/calmodulin-dependent protein kinase kinase 2 (Homo sapiens), sequence (Q96RR4 2-588 limits assumed): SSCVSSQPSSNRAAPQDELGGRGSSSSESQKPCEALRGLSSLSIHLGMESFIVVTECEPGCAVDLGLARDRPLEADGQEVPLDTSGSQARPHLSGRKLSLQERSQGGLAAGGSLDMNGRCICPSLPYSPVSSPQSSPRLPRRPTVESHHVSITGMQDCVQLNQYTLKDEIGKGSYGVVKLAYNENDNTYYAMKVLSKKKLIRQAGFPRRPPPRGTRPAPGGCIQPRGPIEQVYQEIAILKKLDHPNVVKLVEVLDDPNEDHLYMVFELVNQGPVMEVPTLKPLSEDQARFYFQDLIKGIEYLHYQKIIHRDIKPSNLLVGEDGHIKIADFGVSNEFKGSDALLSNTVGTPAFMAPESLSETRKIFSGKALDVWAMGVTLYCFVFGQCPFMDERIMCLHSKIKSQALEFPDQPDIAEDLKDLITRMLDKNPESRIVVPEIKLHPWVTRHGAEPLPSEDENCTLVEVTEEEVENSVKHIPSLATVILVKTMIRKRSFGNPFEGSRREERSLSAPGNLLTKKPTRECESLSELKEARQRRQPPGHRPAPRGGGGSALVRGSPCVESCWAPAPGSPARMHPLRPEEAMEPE
Non-receptor tyrosine-protein kinase TYK2 (Homo sapiens), sequence (P29597 whole entry, the tested form may be a part): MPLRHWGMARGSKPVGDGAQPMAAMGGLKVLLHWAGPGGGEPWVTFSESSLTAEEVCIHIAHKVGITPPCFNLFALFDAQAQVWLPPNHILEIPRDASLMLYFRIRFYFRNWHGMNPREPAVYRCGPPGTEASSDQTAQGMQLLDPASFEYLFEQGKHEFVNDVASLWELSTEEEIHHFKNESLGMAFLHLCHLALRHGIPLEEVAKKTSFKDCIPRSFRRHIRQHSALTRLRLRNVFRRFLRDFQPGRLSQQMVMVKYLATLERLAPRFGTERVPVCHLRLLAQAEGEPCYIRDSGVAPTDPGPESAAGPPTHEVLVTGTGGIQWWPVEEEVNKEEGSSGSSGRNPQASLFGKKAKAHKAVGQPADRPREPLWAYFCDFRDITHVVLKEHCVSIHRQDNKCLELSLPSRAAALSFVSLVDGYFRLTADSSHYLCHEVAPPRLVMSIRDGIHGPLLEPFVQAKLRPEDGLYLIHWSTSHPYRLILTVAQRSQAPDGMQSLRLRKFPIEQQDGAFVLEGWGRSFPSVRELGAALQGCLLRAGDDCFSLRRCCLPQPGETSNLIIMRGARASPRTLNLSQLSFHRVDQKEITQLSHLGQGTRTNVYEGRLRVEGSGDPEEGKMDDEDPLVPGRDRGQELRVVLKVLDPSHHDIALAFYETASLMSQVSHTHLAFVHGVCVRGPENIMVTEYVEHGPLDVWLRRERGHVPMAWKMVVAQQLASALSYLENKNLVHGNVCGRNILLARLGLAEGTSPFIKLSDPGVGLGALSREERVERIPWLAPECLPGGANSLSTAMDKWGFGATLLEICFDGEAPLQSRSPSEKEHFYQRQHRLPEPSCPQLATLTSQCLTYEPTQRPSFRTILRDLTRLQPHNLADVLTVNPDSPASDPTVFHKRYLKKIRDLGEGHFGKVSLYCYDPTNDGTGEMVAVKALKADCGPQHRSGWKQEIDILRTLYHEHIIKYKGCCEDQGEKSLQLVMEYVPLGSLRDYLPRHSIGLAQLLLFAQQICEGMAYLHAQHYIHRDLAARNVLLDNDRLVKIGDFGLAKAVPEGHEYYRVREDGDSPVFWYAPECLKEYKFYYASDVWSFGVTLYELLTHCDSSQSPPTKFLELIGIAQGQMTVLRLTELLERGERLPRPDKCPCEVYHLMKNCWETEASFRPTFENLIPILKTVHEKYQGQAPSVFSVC
3-phosphoinositide-dependent protein kinase 1 (Homo sapiens), sequence (O15530 whole entry): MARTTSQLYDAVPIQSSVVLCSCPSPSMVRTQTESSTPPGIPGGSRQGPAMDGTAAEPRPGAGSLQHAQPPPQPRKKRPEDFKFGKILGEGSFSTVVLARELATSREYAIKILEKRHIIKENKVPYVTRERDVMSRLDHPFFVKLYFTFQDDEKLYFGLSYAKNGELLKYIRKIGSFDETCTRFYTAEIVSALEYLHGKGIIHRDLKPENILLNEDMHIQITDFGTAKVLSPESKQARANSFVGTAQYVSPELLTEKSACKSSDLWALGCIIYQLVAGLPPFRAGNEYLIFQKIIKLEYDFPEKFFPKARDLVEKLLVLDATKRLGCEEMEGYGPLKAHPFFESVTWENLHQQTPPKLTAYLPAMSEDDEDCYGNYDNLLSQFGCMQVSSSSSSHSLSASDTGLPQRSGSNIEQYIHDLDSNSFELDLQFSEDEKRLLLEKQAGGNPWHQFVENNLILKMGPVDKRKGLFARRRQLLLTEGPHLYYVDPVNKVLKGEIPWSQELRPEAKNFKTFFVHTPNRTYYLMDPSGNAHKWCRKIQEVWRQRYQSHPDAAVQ

The inhibition is the drop in the measured response relative to a control, in per cent. Take `CNc1cc(Oc2cc(C(=O)Nc3cc(N4CCN(C)CC4)cc(C(F)(F)F)c3)ccc2C)ncn1`: the inhibition in experiment [1] was 16.6%; in [2], 14.7%; in experiment [3] it was 8.7%; in [4], -8.9%.
The compound `CCN1CCN(Cc2ccc(NC(=O)c3ccc(C)c(/C=C/c4cnc5[nH]ccc5c4OC)c3)cc2C(F)(F)F)CC1` registered a percent of control in experiment [5] of 3.4%. Moreover, the inhibition in experiment [6] was 19%; in [7], 16.5%; in experiment [8] it was 7.3%; in experiment [9], 20.3%; in experiment [11], 7.3%; in experiment [12] it was -0.9%. In addition, the residual activity in [10] was found to be 100%; in experiment [13], 62%.
Consider `CCN1CCN(Cc2ccc(NC(=O)c3ccc(C)c(Oc4ccnc5[nH]ccc45)c3)cc2C(F)(F)F)CC1`, for which the inhibition in [14] is -3.5%; in experiment [15], “Dose-Dependent Effect”; in [16] it was 28%; in [18], -7.1%. Further, in experiment [17], the inhibition result was “inactive”.
